# Legend:
# [1] = substrate: C[C@@H](O)[C@H](NC(=O)c1ccc(C#Cc2ccc(CN3CCOCC3)cc2)cc1)C(=O)NO; experiment: Ratio of Kcat to Km of Rhizobium leguminosarum LpxC S214G mutant
# In short: (§1)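 Wild-type and site-directed mutant LpxC (E. coli, R. leguminosarum) expressed and purified, then assayed by a previously described method. Substrate was UDP-3-O-(R-3-hydroxymyristoyl)-N-acetylglucosamine, varied for Michaelis–Menten analysis. KM and kcat came from data sets pooling multiple independent experiments.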
# [2] = substrate: C[C@@H](O)[C@H](NC(=O)c1ccc(C#Cc2ccc(CN3CCOCC3)cc2)cc1)C(=O)NO; experiment: Activity of Rhizobium leguminosarum LpxC S214G mutant; in short: as §1
# [3] = substrate: C[C@@H](O)[C@H](NC(=O)c1ccc(C#Cc2ccc(CN3CCOCC3)cc2)cc1)C(=O)NO; experiment: Activity of Rhizobium leguminosarum LpxC W206Q/S214G mutant; in short: as §1
# [4] = substrate: C[C@@H](O)[C@H](NC(=O)c1ccc(C#Cc2ccc(CN3CCOCC3)cc2)cc1)C(=O)NO; experiment: Ratio of Kcat to Km of Rhizobium leguminosarum LpxC W206Q/S214G mutant; in short: as §1
# [5] = substrate: C[C@@H](O)[C@H](NC(=O)c1ccc(C#Cc2ccc(CN3CCOCC3)cc2)cc1)C(=O)NO; experiment: Ratio of Kcat to Km for Escherichia coli LpxC; in short: as §1
# [6] = substrate: C[C@@H](O)[C@H](NC(=O)c1ccc(C#Cc2ccc(CN3CCOCC3)cc2)cc1)C(=O)NO; experiment: Activity of Escherichia coli LpxC; in short: as §1
# [7] = substrate: C[C@@H](O)[C@H](NC(=O)c1ccc(C#Cc2ccc(CN3CCOCC3)cc2)cc1)C(=O)NO; experiment: Ratio of Kcat to Km of Escherichia coli LpxC Q202W/G210S mutant; in short: as §1
# [8] = substrate: C[C@@H](O)[C@H](NC(=O)c1ccc(C#Cc2ccc(CN3CCOCC3)cc2)cc1)C(=O)NO; experiment: Activity of Escherichia coli LpxC Q202W/G210S mutant; in short: as §1
protein,measurement,setting,value
"UDP-3-O-acyl-N-acetylglucosamine deacetylase (Rhizobium leguminosarum bv. trifolii (strain WSM1325)), C6ARS9 S214G (protein) MAIGLLGFQTTVSRPVTLSGTGVHSGAEVSITLNPAESDTGVVFQRLHDNGDITELKAVSSQVGNTDLCTVLGFSPAHSVATIEHVMAAVYALGLDNVVIEVQGSEMPIMDGSSLPFVEAIEQVGLVSLGVKRRYIRITKPVRIEHGGSWSEFRPYDGTRFEVEIDFECPLIGRQKWAGDMTPAVFKAELSRARTFGFMRDVERLWASGHALGGSLENSVVISDDNTVINVEGLRYAKDEFVRHKTLDAVGDLSLAGVQFIGCYRSYRGGHKMNANALKALLADSSAYEVVETSTPRQRVAARELIAVSASEFAPWSA",kcat/Km,[1],3.1 10^4/M/s
same,Km,[2],3.9 µM
same,kcat,[2],0.12 s⁻¹
"UDP-3-O-acyl-N-acetylglucosamine deacetylase (Rhizobium leguminosarum bv. trifolii (strain WSM1325)), C6ARS9 W206Q,S214G (protein) MAIGLLGFQTTVSRPVTLSGTGVHSGAEVSITLNPAESDTGVVFQRLHDNGDITELKAVSSQVGNTDLCTVLGFSPAHSVATIEHVMAAVYALGLDNVVIEVQGSEMPIMDGSSLPFVEAIEQVGLVSLGVKRRYIRITKPVRIEHGGSWSEFRPYDGTRFEVEIDFECPLIGRQKWAGDMTPAVFKAELSRARTFGFMRDVERLQASGHALGGSLENSVVISDDNTVINVEGLRYAKDEFVRHKTLDAVGDLSLAGVQFIGCYRSYRGGHKMNANALKALLADSSAYEVVETSTPRQRVAARELIAVSASEFAPWSA",Km,[3],10 µM
same,kcat,[3],0.14 s⁻¹
same,kcat/Km,[4],1.4 10^4/M/s
"UDP-3-O-acyl-N-acetylglucosamine deacetylase (Escherichia coli K-12), P0A725 (protein) MIKQRTLKRIVQATGVGLHTGKKVTLTLRPAPANTGVIYRRTDLNPPVDFPADAKSVRDTMLCTCLVNEHDVRISTVEHLNAALAGLGIDNIVIEVNAPEIPIMDGSAAPFVYLLLDAGIDELNCAKKFVRIKETVRVEDGDKWAEFKPYNGFSLDFTIDFNHPAIDSSNQRYAMNFSADAFMRQISRARTFGFMRDIEYLQSRGLCLGGSFDCAIVVDDYRVLNEDGLRFEDEFVRHKMLDAIGDLFMCGHNIIGAFTAYKSGHALNNKLLQAVLAKQEAWEYVTFQDDAELPLAFKAPSAVLA",kcat/Km,[5],1.1 10^6/M/s
same,Km,[6],4 µM
same,kcat,[6],4.2 s⁻¹
"UDP-3-O-acyl-N-acetylglucosamine deacetylase (Escherichia coli K-12), P0A725 Q202W,G210S (protein) MIKQRTLKRIVQATGVGLHTGKKVTLTLRPAPANTGVIYRRTDLNPPVDFPADAKSVRDTMLCTCLVNEHDVRISTVEHLNAALAGLGIDNIVIEVNAPEIPIMDGSAAPFVYLLLDAGIDELNCAKKFVRIKETVRVEDGDKWAEFKPYNGFSLDFTIDFNHPAIDSSNQRYAMNFSADAFMRQISRARTFGFMRDIEYLWSRGLCLGSSFDCAIVVDDYRVLNEDGLRFEDEFVRHKMLDAIGDLFMCGHNIIGAFTAYKSGHALNNKLLQAVLAKQEAWEYVTFQDDAELPLAFKAPSAVLA",kcat/Km,[7],1.5 10^6/M/s
same,Km,[8],11 µM
same,kcat,[8],1.6 s⁻¹

# From ChEMBL document CHEMBL1147081, “Structure of the deacetylase LpxC bound to the antibiotic CHIR-090: Time-dependent inhibition and specificity in ligand binding” (Proc Natl Acad Sci U S A, 2007)
